≈ marks a conversion by molar mass, not a printed value.
Key:
CYP2C9 = CYP2C9 (Homo sapiens, UniProt P11712); test: Inhibition of CYP2C9 (unknown origin) at 10 uM; type: ADME
In short: (§1)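 Each test compound was tested at a single concentration of 10 μM against CYP1A2, 2C8, 2C9, 2C19, 2D6 and 3A4. Results are reported as percent inhibition.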

Staphylococcus aureus [1] = test: Antibacterial activity against Staphylococcus aureus ATCC 6538P by microbroth dilution method; type: functional
[2] = Lipophilicity, log D of the compound at pH 7.4; type: physicochemical; details: buffer
CYP2C8 = molecular target: T1, CYP2C8 (Homo sapiens, UniProt P10632); test: Inhibition of CYP2C8 (unknown origin) at 10 uM; type: ADME; in short: as §1
T1 sequence (P10632 whole entry): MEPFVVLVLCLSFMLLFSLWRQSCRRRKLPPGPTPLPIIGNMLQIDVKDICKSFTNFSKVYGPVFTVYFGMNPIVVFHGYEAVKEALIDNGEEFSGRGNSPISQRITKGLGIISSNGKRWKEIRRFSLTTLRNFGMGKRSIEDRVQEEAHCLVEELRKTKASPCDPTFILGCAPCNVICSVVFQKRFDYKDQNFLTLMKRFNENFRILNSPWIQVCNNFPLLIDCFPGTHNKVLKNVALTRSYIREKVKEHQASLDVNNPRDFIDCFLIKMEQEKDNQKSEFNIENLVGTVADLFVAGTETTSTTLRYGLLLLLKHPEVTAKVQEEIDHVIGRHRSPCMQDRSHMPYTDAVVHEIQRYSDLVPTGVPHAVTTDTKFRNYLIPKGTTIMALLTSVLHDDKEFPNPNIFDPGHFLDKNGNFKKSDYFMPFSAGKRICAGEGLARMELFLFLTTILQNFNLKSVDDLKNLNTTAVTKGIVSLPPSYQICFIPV

Staphylococcus aureus [3] = test: Antibacterial activity against Staphylococcus aureus ATCC 33591 by microbroth dilution method; type: functional
CYP2D6 = CYP2D6 (Homo sapiens, UniProt P10635); test: Inhibition of CYP2D6 (unknown origin) at 10 uM; type: ADME; in short: as §1
CYP2D6, sequence (P10635 whole entry): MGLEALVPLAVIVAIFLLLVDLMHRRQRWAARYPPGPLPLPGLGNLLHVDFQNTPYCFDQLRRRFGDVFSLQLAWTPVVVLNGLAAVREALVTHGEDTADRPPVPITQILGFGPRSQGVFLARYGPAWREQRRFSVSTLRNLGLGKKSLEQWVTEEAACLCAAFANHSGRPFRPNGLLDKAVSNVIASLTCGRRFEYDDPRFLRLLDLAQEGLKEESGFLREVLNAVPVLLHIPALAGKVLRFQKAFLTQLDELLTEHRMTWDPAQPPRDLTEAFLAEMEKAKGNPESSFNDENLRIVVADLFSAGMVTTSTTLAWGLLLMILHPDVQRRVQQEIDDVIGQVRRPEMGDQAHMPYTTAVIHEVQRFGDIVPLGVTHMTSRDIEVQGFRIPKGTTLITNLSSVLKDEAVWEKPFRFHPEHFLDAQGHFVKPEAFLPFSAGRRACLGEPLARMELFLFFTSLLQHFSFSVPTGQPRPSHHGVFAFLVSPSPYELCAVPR

CYP3A4 = CYP3A4 (Homo sapiens, UniProt P08684); test: Inhibition of CYP3A4 (unknown origin) at 10 uM; type: ADME; in short: as §1
CYP3A4, sequence (P08684 whole entry): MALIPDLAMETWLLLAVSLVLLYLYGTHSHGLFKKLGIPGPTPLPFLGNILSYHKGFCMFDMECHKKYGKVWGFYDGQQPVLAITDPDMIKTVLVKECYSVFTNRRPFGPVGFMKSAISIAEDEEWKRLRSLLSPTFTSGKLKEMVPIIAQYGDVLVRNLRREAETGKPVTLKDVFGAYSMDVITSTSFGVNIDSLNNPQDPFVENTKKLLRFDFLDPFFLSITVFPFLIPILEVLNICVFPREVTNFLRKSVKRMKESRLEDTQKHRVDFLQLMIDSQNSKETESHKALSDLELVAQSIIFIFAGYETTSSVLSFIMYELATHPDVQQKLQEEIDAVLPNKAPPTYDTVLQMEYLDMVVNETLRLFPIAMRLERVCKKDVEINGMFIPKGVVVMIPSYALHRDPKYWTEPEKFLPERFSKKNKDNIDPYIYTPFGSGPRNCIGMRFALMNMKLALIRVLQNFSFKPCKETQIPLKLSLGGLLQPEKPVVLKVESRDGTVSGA

[4] = Solubility in pH 1.2 buffer; type: physicochemical
In short: (§2)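 Aqueous solubility was measured in buffers at pH 1.2 and pH 6.8 and reported in μg/mL.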

Staphylococcus aureus [5] = test: Antibacterial activity against linezolid-resistant Staphylococcus aureus by microbroth dilution method; type: functional
Streptococcus pneumoniae = test: Antibacterial activity against Streptococcus pneumoniae 55143 by microbroth dilution method; type: functional
Enterococcus faecalis = test: Antibacterial activity against Enterococcus faecalis ATCC 29212 by microbroth dilution method; type: functional
Streptococcus pyogenes = test: Antibacterial activity against Streptococcus pyogenes ATCC 19615 by microbroth dilution method; type: functional
[6] = Solubility in pH 6.8 buffer; type: physicochemical; in short: as §2
Staphylococcus aureus [7] = test: Antibacterial activity against methicillin-resistant Staphylococcus aureus 1201984 by microbroth dilution method; type: functional
[8] = tested on: Staphylococcus epidermidis; test: Antibacterial activity against Staphylococcus epidermidis ATCC 14990 by microbroth dilution method; type: functional
CYP2C19 = CYP2C19 (Homo sapiens, UniProt P33261); test: Inhibition of CYP2C19 (unknown origin) at 10 uM; type: ADME; in short: as §1
CYP2C19, sequence (P33261 whole entry): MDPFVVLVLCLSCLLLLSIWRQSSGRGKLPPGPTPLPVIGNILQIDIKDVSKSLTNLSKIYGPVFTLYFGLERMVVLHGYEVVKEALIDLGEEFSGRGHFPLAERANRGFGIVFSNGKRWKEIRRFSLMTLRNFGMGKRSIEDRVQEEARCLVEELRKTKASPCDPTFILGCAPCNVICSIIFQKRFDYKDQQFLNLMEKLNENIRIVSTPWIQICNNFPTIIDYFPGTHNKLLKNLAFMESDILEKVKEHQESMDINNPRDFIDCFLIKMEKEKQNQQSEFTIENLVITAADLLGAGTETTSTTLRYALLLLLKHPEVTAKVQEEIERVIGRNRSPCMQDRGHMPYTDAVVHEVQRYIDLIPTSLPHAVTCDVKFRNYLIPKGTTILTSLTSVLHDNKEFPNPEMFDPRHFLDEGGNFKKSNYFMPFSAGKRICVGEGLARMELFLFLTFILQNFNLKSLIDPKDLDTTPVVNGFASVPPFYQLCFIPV

Staphylococcus aureus [9] = test: Antibacterial activity against Staphylococcus aureus ATCC 29213 by microbroth dilution method; type: functional
Haemophilus influenzae = test: Antibacterial activity against Haemophilus influenzae ATCC 49247 by microbroth dilution method; type: functional
Enterococcus faecium = test: Antibacterial activity against Enterococcus faecium 19434 by microbroth dilution method; type: functional
CYP1A2 = molecular target: T2, CYP1A2 (Homo sapiens, UniProt P05177); test: Inhibition of CYP1A2 (unknown origin) at 10 uM; type: ADME; in short: as §1
T2 sequence (P05177 whole entry): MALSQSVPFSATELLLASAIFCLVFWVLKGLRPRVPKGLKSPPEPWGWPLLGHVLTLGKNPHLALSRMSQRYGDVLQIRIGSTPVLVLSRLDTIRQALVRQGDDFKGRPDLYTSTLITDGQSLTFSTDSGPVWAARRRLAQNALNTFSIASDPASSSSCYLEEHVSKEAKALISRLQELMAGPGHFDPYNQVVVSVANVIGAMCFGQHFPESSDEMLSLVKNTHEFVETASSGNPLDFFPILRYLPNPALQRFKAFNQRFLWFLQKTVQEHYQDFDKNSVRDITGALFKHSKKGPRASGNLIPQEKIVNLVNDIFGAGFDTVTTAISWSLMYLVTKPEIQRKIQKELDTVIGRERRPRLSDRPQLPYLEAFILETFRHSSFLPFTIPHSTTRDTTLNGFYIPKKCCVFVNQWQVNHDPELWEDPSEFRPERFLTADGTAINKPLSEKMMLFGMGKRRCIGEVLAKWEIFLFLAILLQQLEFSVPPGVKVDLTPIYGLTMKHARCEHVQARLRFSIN

[10] = Metabolic stability in mouse liver microsomes assessed as parent compound remaining level; type: ADME, microsome
In short: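 Compound was incubated with mouse liver microsomes to assess phase I metabolism. Read-out is percent of parent compound remaining.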

CYP2C9, sequence (P11712 whole entry): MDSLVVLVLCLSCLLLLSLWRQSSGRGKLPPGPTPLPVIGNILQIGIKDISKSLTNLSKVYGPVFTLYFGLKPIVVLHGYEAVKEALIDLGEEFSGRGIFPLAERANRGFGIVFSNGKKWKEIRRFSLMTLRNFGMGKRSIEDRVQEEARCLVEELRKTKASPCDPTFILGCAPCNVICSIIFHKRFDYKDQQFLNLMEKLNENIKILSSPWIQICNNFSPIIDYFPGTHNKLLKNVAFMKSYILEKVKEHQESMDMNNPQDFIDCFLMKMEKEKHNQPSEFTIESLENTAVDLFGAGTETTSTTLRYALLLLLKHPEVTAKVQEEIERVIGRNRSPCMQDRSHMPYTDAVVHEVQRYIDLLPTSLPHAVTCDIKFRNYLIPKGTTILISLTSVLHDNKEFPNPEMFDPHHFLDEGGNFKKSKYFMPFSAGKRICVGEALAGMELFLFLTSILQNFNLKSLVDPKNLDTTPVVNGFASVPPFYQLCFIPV

**Q.** What does the source list for `CC(=O)NC[C@H]1CN(c2ccc(-c3ccc4c(c3)NC(=O)CO4)c(F)c2)C(=O)O1`?
**A.** inhibition at 10 µM (CYP2C9): 13%; MIC (Staphylococcus aureus [1]): 0.125 µg/mL (≈ 0.313 µM); logD [2]: 1.9; inhibition at 10 µM (CYP2C8): 12%; MIC (Staphylococcus aureus [3]): 0.5 µg/mL (≈ 1.25 µM); inhibition at 10 µM (CYP2D6): 10%; inhibition at 10 µM (CYP3A4): 0%; solubility [4]: 22 µg/mL (≈ 55.1 µM); MIC (Staphylococcus aureus [5]): 1 µg/mL (≈ 2.5 µM); MIC (Streptococcus pneumoniae): 0.06 µg/mL (≈ 0.15 µM); MIC (Enterococcus faecalis): 0.03 µg/mL (≈ 0.0751 µM); MIC (Streptococcus pyogenes): 0.06 µg/mL (≈ 0.15 µM); solubility [6]: 15 µg/mL (≈ 37.6 µM); MIC (Staphylococcus aureus [7]): 0.5 µg/mL (≈ 1.25 µM); MIC [8]: 0.06 µg/mL (≈ 0.15 µM); inhibition at 10 µM (CYP2C19): 20%; MIC (Staphylococcus aureus [9]): 0.125 µg/mL (≈ 0.313 µM); MIC (Haemophilus influenzae): 0.25 µg/mL (≈ 0.626 µM); MIC (Enterococcus faecium): 0.03 µg/mL (≈ 0.0751 µM); inhibition at 10 µM (CYP1A2): 6%; Stability [10]: 84%

**Q.** Which inhibition at 10 µM (CYP2C9) does the source give for `O=C1COc2ccc(-c3ccc(N4C[C@H](CO)OC4=O)cc3F)cc2N1` here?
**A.** Its inhibition at 10 µM is 12%.

**Q.** And the MIC (Staphylococcus aureus [1])?
**A.** The MIC was under 0.06 µg/mL.

**Q.** What about the logD [2] of the same compound?
**A.** The logD was 1.9.

**Q.** And the inhibition at 10 µM (CYP2C8)?
**A.** The inhibition at 10 µM was 0%.

**Q.** And the MIC (Staphylococcus aureus [3])?
**A.** The MIC was 0.5 µg/mL (≈ 1.4 µM).

**Q.** And the inhibition at 10 µM (CYP2D6)?
**A.** The inhibition at 10 µM was 4%.

**Q.** And the inhibition at 10 µM (CYP3A4)?
**A.** The inhibition at 10 µM was 0%.

**Q.** What about the solubility [4] of the same compound?
**A.** Its solubility is 4.4 µg/mL (≈ 12.3 µM).

**Q.** What about the MIC (Staphylococcus aureus [5]) of the same compound?
**A.** Its MIC is 1 µg/mL (≈ 2.79 µM).

**Q.** And the MIC (Streptococcus pneumoniae)?
**A.** The MIC was under 0.06 µg/mL.

**Q.** And the MIC (Enterococcus faecalis)?
**A.** Its MIC is under 0.06 µg/mL.

**Q.** What about the MIC (Streptococcus pyogenes) of the same compound?
**A.** Its MIC is under 0.06 µg/mL.

**Q.** And the solubility [6]?
**A.** The solubility was 5.2 µg/mL (≈ 14.5 µM).

**Q.** What about the MIC (Staphylococcus aureus [7]) of the same compound?
**A.** Its MIC is 0.5 µg/mL (≈ 1.4 µM).

**Q.** What about the MIC [8] of the same compound?
**A.** Its MIC is under 0.06 µg/mL.

**Q.** And the inhibition at 10 µM (CYP2C19)?
**A.** The inhibition at 10 µM was 29%.

**Q.** And the MIC (Staphylococcus aureus [9])?
**A.** Its MIC is 0.125 µg/mL (≈ 0.349 µM).

**Q.** What about the MIC (Haemophilus influenzae) of the same compound?
**A.** The MIC was 0.5 µg/mL (≈ 1.4 µM).

**Q.** What about the MIC (Enterococcus faecium) of the same compound?
**A.** The MIC was under 0.06 µg/mL.

**Q.** What about the inhibition at 10 µM (CYP1A2) of the same compound?
**A.** Its inhibition at 10 µM is 4%.

**Q.** What about the Stability [10] of the same compound?
**A.** The Stability was 113%.

— ChEMBL document CHEMBL4130562, “Design, Synthesis, and Antibacterial Evaluation of Oxazolidinones with Fused Heterocyclic C-Ring Substructure” (ACS Med Chem Lett, 2017)
